From ChEMBL document CHEMBL1126554, “Synthesis of novel modified dipeptide inhibitors of human collagenase: beta-mercapto carboxylic acid derivatives” (J Med Chem, 1993)
pIC50: −log10 of the molar value.

molecular target: T1, Interstitial collagenase (Homo sapiens, UniProt P03956); assay: Inhibition of rat skin type I collagen degradation by purified human lung fibroblast collagenase without beta-mercaptoethanol
T1 sequence (P03956 whole entry): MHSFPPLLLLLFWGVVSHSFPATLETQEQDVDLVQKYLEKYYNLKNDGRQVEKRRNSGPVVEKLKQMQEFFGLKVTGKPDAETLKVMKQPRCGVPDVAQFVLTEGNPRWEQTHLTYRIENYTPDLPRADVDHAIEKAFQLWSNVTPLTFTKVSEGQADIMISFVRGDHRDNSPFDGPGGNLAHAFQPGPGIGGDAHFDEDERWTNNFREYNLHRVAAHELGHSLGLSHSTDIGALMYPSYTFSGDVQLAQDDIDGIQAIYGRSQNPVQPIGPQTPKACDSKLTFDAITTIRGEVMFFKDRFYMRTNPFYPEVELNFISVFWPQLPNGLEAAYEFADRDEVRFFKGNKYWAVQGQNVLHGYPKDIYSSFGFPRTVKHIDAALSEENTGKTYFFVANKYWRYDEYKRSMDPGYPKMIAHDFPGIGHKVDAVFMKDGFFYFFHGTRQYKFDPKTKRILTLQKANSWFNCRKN
Procedure, shortened: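 β-Mercaptoethanol omitted. Enzyme was trypsin-activated, semipurified collagenase from WI-38 fibroblast culture supernatants. Compounds sonicated into MeOH, serially diluted. Collagen 3H- or 14C-acetylated, 100 μg/tube, added to tubes cooled to 4 °C. Incubated 37 °C for 1000 min, centrifuged 12 000 rpm for 15 min at 4 °C. Soluble supernatant peptides counted by liquid scintillation.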

Compound	pIC50
CNC(=O)[C@H](Cc1c[nH]c2ccccc12)NC(=O)[C@H](CC(C)C)[C@@H](S)CC(=O)OC	7.68
CNC(=O)[C@H](Cc1c[nH]c2ccccc12)NC(=O)[C@H](CC(C)C)[C@H](CC(=O)OC)SS[C@@H](CC(=O)OC)[C@@H](CC(C)C)C(=O)N[C@@H](Cc1c[nH]c2ccccc12)C(=O)NC	5.85

molecular target: T1, Interstitial collagenase; assay: Inhibition of rat skin type I collagen degradation by purified human lung fibroblast collagenase
Procedure, shortened: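 Trypsin-activated, semipurified enzyme from WI-38 lung fibroblast culture supernatants. Compounds sonicated into MeOH and serially diluted; some runs had β-mercaptoethanol at 9.6×10^-5 M final. 3H- or 14C-acetylated collagen (100 μg/tube) added at 4 °C, then 37 °C for 1000 min. Spun 12 000 rpm, 15 min, 4 °C. Supernatant peptides counted by scintillation. Enzyme set for 70% degradation.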

Compound	pIC50
CNC(=O)[C@H](Cc1c[nH]c2ccccc12)NC(=O)[C@H](CC(C)C)[C@@H](S)CC(=O)OC	8.60
CNC(=O)[C@H](Cc1c[nH]c2ccccc12)NC(=O)[C@@H](CC(C)C)[C@H](S)CC(=O)OC	7.92
CNC(=O)[C@H](Cc1ccc(OC)cc1)NC(=O)C(CC(C)C)C(C)S (some centres undefined)	7.77
CNC(=O)[C@H](Cc1c[nH]c2ccccc12)NC(=O)[C@H](CC(C)C)[C@H](CC(=O)OC)SS[C@@H](CC(=O)OC)[C@@H](CC(C)C)C(=O)N[C@@H](Cc1c[nH]c2ccccc12)C(=O)NC	7.66
CNC(=O)[C@H](Cc1c[nH]c2ccccc12)NC(=O)[C@H](CC(C)C)[C@H](CC(=O)OC)SC(C)=O	7.72
CNC(=O)[C@H](Cc1c[nH]c2ccccc12)NC(=O)C(CC(C)C)C(S)CC(=O)OC (stereo in doubt; 56b)	6.09
CNC(=O)[C@H](Cc1c[nH]c2ccccc12)NC(=O)C(CC(C)C)C(S)CC(=O)OC (stereo in doubt; 56c)	6.14

molecular target: T1, Interstitial collagenase; assay: Inhibition of radiolabeled rat skin type I collagen degradation by purified human lung fibroblast collagenase.
Procedure, shortened: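 Trypsin-activated, semipurified enzyme from WI-38 lung fibroblast culture supernatants. 3H- or 14C-acetylated collagen (100 μg/tube) added at 4 °C, then 37 °C for 1000 min. Spun 12 000 rpm, 15 min, 4 °C. Supernatant peptides counted by scintillation. Enzyme set for 70% degradation.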

Compound	pIC50
CNC(=O)[C@H](Cc1ccc(OC)cc1)NC(=O)[C@H](CC(C)C)[C@@H](S)CC(=O)O	7.60
CNC(=O)[C@H](Cc1ccc(OC)cc1)NC(=O)[C@H](CC(C)C)[C@@H](S)CC(=O)N1CCN(C)CC1	6.92
CNC(=O)[C@H](Cc1ccc(OC)cc1)NC(=O)[C@H](CC(C)C)[C@@H](S)CC(N)=O	7.64
CNC(=O)[C@H](Cc1ccc(OC)cc1)NC(=O)[C@H](CC(C)C)[C@@H](S)CC(=O)NCC(=O)OC(C)(C)C	6.55
CNC(=O)[C@H](Cc1ccc(OC)cc1)NC(=O)[C@H](CC(C)C)[C@@H](S)CC(=O)NCC(=O)O	7.57
CNC(=O)[C@H](Cc1ccc(OC)cc1)NC(=O)[C@H](CC(C)C)[C@H](CC(=O)OC)SC(C)=O	7.36
CNC(=O)[C@H](Cc1ccc(OC)cc1)NC(=O)[C@H](CC(C)C)[C@@H](S)CC(=O)NC(CC(C)C)C(=O)OC(C)(C)C (some centres undefined)	6.01
CNC(=O)[C@H](Cc1ccc(OC)cc1)NC(=O)[C@H](CC(C)C)[C@@H](S)CC(=O)NCC(N)=O	7.49
CNC(=O)[C@H](Cc1ccccc1)NC(=O)[C@H](CC(C)C)[C@@H](S)CC(=O)OC	8.70
CNC(=O)[C@H](Cc1ccc(OC)cc1)NC(=O)[C@H](CC(C)C)[C@@H](S)CC(=O)NC(CC(C)C)C(=O)O (some centres undefined)	6.08
CNC(=O)C[C@H](S)[C@@H](CC(C)C)C(=O)N[C@@H](Cc1ccc(OC)cc1)C(=O)NC	6.84
CNC(=O)[C@H](Cc1ccc(OC)cc1)NC(=O)[C@H](CC(C)C)[C@@H](S)CC(=O)OC(C)(C)C	8.00
CNC(=O)[C@@H](NC(=O)C(CC(C)C)C(S)CC(=O)OC)C(C)OCc1ccccc1 (stereo in doubt; 57ab)	8.52
CNC(=O)[C@@H](NC(=O)C(CC(C)C)C(S)CC(=O)OC)C(C)OCc1ccccc1 (stereo in doubt; 57cd)	7.89
COC(=O)C[C@H](S)[C@@H](CC(C)C)C(=O)N[C@@H](Cc1ccccc1)C(N)=O (stereo in doubt; 58cd)	6.72
